≈ marks a conversion by molar mass, not a printed value.
Columns and labels:
Format in all cases: functional
Candida parapsilosis = test: Antifungal activity against Candida parapsilosis ATCC 0306392 after 7 days by micro-broth dilution method; details: Lodderomyces parapsilosis, ATCC 0306392, 168 h
Method in brief: (§1)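 Micro-broth dilution followed NCCLS methods, using an ATCC standard quality-control strain for C. parapsilosis and a clinical isolate for C. tropicalis. Compounds were dissolved in DMSO, serially diluted in growth medium and incubated at 35 C. MIC80 was the first well with about 80% growth reduction compared with the drug-free well.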

Candida albicans = test: Antifungal activity against Candida albicans ATCC Y0109 after 24 hrs by micro-broth dilution method
Method in brief: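 An ATCC standard quality-control strain was included in each run of an NCCLS micro-broth dilution assay. Compounds were dissolved in DMSO, serially diluted in growth medium and incubated at 35 C. Reading was at 24 h, and MIC80 was the first well showing roughly 80% growth reduction versus the drug-free control.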

Candida tropicalis = test: Antifungal activity against Candida tropicalis after 7 days by micro-broth dilution method; details: 168 h; method in brief: as §1
Cryptococcus neoformans = test: Antifungal activity against Cryptococcus neoformans ATCC BLS108 after 72 hrs by micro-broth dilution method
Method in brief: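 This ATCC standard quality-control strain was tested in every assay by NCCLS microdilution. Test agents were dissolved in DMSO and serially diluted in growth medium. Cultures were incubated at 35 C and read at 72 h. MIC80 was the first well with approximately 80% reduced growth relative to the drug-free well.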

Aspergillus fumigatus = test: Antifungal activity against Aspergillus fumigatus after 7 days by micro-broth dilution method; details: 168 h
Method in brief: (§2)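 Clinical isolates supplied by a hospital were tested by NCCLS broth microdilution. Compounds were dissolved in DMSO, serially diluted in growth medium, inoculated and incubated at 35 C. Growth was read at 7 days for filamentous fungi. MIC80 was taken as the first well with about 80% less growth than the drug-free well.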

Trichophyton rubrum = test: Antifungal activity against Trichophyton rubrum after 7 days by microbroth dilution method; details: 168 h; method in brief: as §2
Fonsecaea compacta = test: Antifungal activity against Fonsecaea compacta after 7 days by micro-broth dilution method; details: 168 h; method in brief: as §2
Microsporum = test: Antifungal activity against Microsporum gypseum after 7 days by micro-broth dilution method; details: 168 h; method in brief: as §2

Row | MIC80 (Candida parapsilosis) | MIC80 (Candida albicans) | MIC80 (Candida tropicalis) | MIC80 (Cryptococcus neoformans) | MIC80 (Aspergillus fumigatus) | MIC80 (Trichophyton rubrum) | MIC80 (Fonsecaea compacta) | MIC80 (Microsporum) | Structure (SMILES)
1 | 0.25 µg/mL (≈ 0.441 µM) | 0.0625 µg/mL (≈ 0.11 µM) | 0.0152 µg/mL (≈ 0.0268 µM) | 0.0625 µg/mL (≈ 0.11 µM) | 1 µg/mL (≈ 1.76 µM) | 0.0625 µg/mL (≈ 0.11 µM) | 0.25 µg/mL (≈ 0.441 µM) | 0.0625 µg/mL (≈ 0.11 µM) | COc1ccccc1C(=O)Nc1ccc(N2CCN(CC(O)(Cn3cncn3)c3ccc(F)cc3F)CC2)c(F)c1 (stereo unspecified)
2 | 0.0152 µg/mL (≈ 0.0276 µM) | 0.0625 µg/mL (≈ 0.114 µM) | 0.0152 µg/mL (≈ 0.0276 µM) | 0.0625 µg/mL (≈ 0.114 µM) | 1 µg/mL (≈ 1.82 µM) | 0.0625 µg/mL (≈ 0.114 µM) | 0.25 µg/mL (≈ 0.454 µM) | 0.0152 µg/mL (≈ 0.0276 µM) | Cc1cccc(C(=O)Nc2ccc(N3CCN(CC(O)(Cn4cncn4)c4ccc(F)cc4F)CC3)c(F)c2)c1 (stereo unspecified)
3 | 0.0152 µg/mL (≈ 0.0283 µM) | 0.0625 µg/mL (≈ 0.116 µM) | 0.0039 µg/mL (≈ 0.00727 µM) | 0.0625 µg/mL (≈ 0.116 µM) | 1 µg/mL (≈ 1.86 µM) | 0.0152 µg/mL (≈ 0.0283 µM) | 0.25 µg/mL (≈ 0.466 µM) | 0.0152 µg/mL (≈ 0.0283 µM) | O=C(Nc1ccc(N2CCN(CC(O)(Cn3cncn3)c3ccc(F)cc3F)CC2)c(F)c1)c1ccccc1 (stereo unspecified)
4 | 0.0152 µg/mL (≈ 0.0276 µM) | 0.0625 µg/mL (≈ 0.114 µM) | 0.0152 µg/mL (≈ 0.0276 µM) | 0.0625 µg/mL (≈ 0.114 µM) | 1 µg/mL (≈ 1.82 µM) | 0.0625 µg/mL (≈ 0.114 µM) | 0.0625 µg/mL (≈ 0.114 µM) | 1 µg/mL (≈ 1.82 µM) | Cc1ccc(C(=O)Nc2ccc(N3CCN(CC(O)(Cn4cncn4)c4ccc(F)cc4F)CC3)c(F)c2)cc1 (stereo unspecified)

More lines, now with the values behind:

Row | Structure (SMILES) | MIC80 (Candida parapsilosis) | MIC80 (Candida albicans) | MIC80 (Candida tropicalis) | MIC80 (Cryptococcus neoformans) | MIC80 (Aspergillus fumigatus) | MIC80 (Trichophyton rubrum) | MIC80 (Fonsecaea compacta) | MIC80 (Microsporum)
5 | CCCCCc1ccc(C(=O)Nc2ccc(N3CCN(CC(O)(Cn4cncn4)c4ccc(F)cc4F)CC3)c(F)c2)cc1 (stereo unspecified) | 0.25 µg/mL (≈ 0.412 µM) | 0.25 µg/mL (≈ 0.412 µM) | 4 µg/mL (≈ 6.59 µM) | 0.25 µg/mL (≈ 0.412 µM) | 4 µg/mL (≈ 6.59 µM) | 1 µg/mL (≈ 1.65 µM) | 1 µg/mL (≈ 1.65 µM) | 1 µg/mL (≈ 1.65 µM)
6 | CC(C)(C)c1ccc(C(=O)Nc2ccc(N3CCN(CC(O)(Cn4cncn4)c4ccc(F)cc4F)CC3)c(F)c2)cc1 (stereo unspecified) | 0.0625 µg/mL (≈ 0.105 µM) | 1 µg/mL (≈ 1.69 µM) | 0.25 µg/mL (≈ 0.422 µM) | 0.25 µg/mL (≈ 0.422 µM) | 4 µg/mL (≈ 6.75 µM) | 4 µg/mL (≈ 6.75 µM) | 0.25 µg/mL (≈ 0.422 µM) | 0.25 µg/mL (≈ 0.422 µM)
7 | O=[N+]([O-])c1ccc(N2CCN(CC(O)(Cn3cncn3)c3ccc(F)cc3F)CC2)c(F)c1 (stereo unspecified) | 0.0039 µg/mL (≈ 0.00843 µM) | 0.0152 µg/mL (≈ 0.0329 µM) | 0.0152 µg/mL (≈ 0.0329 µM) | 0.0152 µg/mL (≈ 0.0329 µM) | 1 µg/mL (≈ 2.16 µM) | 0.0152 µg/mL (≈ 0.0329 µM) | 0.0625 µg/mL (≈ 0.135 µM) | 0.0152 µg/mL (≈ 0.0329 µM)
